Source: ChEMBL document CHEMBL3621107, “Ring fusion strategy for synthesis and lead optimization of sulfur-substituted anthra[1,2-c][1,2,5]thiadiazole-6,11-dione derivatives as promising scaffold of antitumor agents” (Eur J Med Chem, 2015)
pIC50: −log10 of the molar value.

Tests used:
M14 = assay: Cytotoxicity against human M14 cells assessed as cell growth at 10 uM after 48 hrs by SRB assay relative to control; format: functional; conditions: M14, 48 h, read-out: Activity
Summary of the method: (§1)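 First-stage NCI-60 screen by the NCI Developmental Therapeutics Program. Each compound was tested once at a single concentration of 10 μM against the 60-cell-line panel. Growth percentage was reported for each cell line.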

MDA-MB-435 = assay: Cytotoxicity against human MDA-MB-435 cells assessed as cell growth at 10 uM after 48 hrs by SRB assay relative to control; format: functional; conditions: MDA-MB-435, 48 h, read-out: Activity
Summary of the method: (§2)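 First-stage NCI DTP one-dose screen against the 60 human tumour cell line panel. Compounds were tested at a single 10 μM level, and results are given as growth percentage.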

SK-MEL-2 = assay: Cytotoxicity against human SK-MEL-2 cells assessed as cell growth at 10 uM after 48 hrs by SRB assay relative to control; format: functional; conditions: SK-MEL-2, 48 h, read-out: Activity; summary of the method: as §2
SK-MEL-28 = assay: Cytotoxicity against human SK-MEL-28 cells assessed as cell growth at 10 uM after 48 hrs by SRB assay relative to control; format: functional; conditions: SK-MEL-28, 48 h, read-out: Activity; summary of the method: as §2
OVCAR-3 = assay: Cytotoxicity against human OVCAR3 cells assessed as cell growth at 10 uM after 48 hrs by SRB assay relative to control; format: functional; conditions: OVCAR-3, 48 h, read-out: Activity; summary of the method: as §2
OVCAR-5 = assay: Cytotoxicity against human OVCAR5 cells assessed as cell growth at 10 uM after 48 hrs by SRB assay relative to control; format: functional; conditions: OVCAR-5, 48 h, read-out: Activity; summary of the method: as §2
OVCAR-8 = assay: Cytotoxicity against human OVCAR8 cells assessed as cell growth at 10 uM after 48 hrs by SRB assay relative to control; format: functional; conditions: OVCAR-8, 48 h, read-out: Activity; summary of the method: as §2
NCI/ADR-RES = assay: Cytotoxicity against human NCI/ADR-RES cells assessed as cell growth at 10 uM after 48 hrs by SRB assay relative to control; format: functional; conditions: read-out: Activity; summary of the method: as §2
786-0 = assay: Cytotoxicity against human 786-0 cells assessed as cell growth at 10 uM after 48 hrs by SRB assay relative to control; format: functional; conditions: 786-0, 48 h, read-out: Activity; summary of the method: as §1
ACHN = assay: Cytotoxicity against human ACHN cells assessed as cell growth at 10 uM after 48 hrs by SRB assay relative to control; format: functional; conditions: read-out: Activity; summary of the method: as §1
RXF 393 = assay: Cytotoxicity against human RXF393 cells assessed as cell growth at 10 uM after 48 hrs by SRB assay relative to control; format: functional; conditions: RXF 393, 48 h, read-out: Activity; summary of the method: as §2
SN12C = assay: Cytotoxicity against human SN12C cells assessed as cell growth at 10 uM after 48 hrs by SRB assay relative to control; format: functional; conditions: read-out: Activity; summary of the method: as §2
PC-3 = assay: Cytotoxicity against human PC3 cells assessed as cell growth at 10 uM after 48 hrs by SRB assay relative to control; format: functional; conditions: PC-3, 48 h, read-out: Activity; summary of the method: as §2
MDA-MB-231 = assay: Cytotoxicity against human MDA-MB-231 cells assessed as cell growth at 10 uM after 48 hrs by SRB assay relative to control; format: functional; conditions: MDA-MB-231, 48 h, read-out: Activity; summary of the method: as §2
DU-145 = assay: Cytotoxicity against human DU145 cells after 72 hrs by MTT assay; format: functional, cell-based; conditions: for pIC50: DU-145, 72 h
Summary of the method: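 DU-145 cells grown in RPMI-1640 with 5% heat-inactivated fetal calf serum at 37 °C, 5% CO2. About 2×10^3 cells per well were seeded and incubated for 24 h. Compounds were dissolved in DMSO freshly and diluted into medium (vehicle 0.1% DMSO), then cells were exposed for 72 h. MTT was added for 3 h at 37 °C and absorbance read at 570 nm.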

HL-60(TB) = assay: Cytotoxicity against human HL-60(TB) cells assessed as cell growth at 10 uM after 48 hrs by SRB assay relative to control; format: functional; conditions: HL-60, 48 h, read-out: Activity
Summary of the method: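 NCI Developmental Therapeutics Program 60-cell-line screen, first stage: a single dose of 10 μM against the panel, reported as percentage growth.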

K562 = assay: Cytotoxicity against human K562 cells assessed as cell growth at 10 uM after 48 hrs by SRB assay relative to control; format: functional; conditions: K562, 48 h, read-out: Activity; summary of the method: as §1
RPMI-8226 = assay: Cytotoxicity against human RPMI8226 cells assessed as cell growth at 10 uM after 48 hrs by SRB assay relative to control; format: functional; conditions: RPMI-8226, 48 h, read-out: Activity; summary of the method: as §2
A549 = assay: Cytotoxicity against human A549 cells assessed as cell growth at 10 uM after 48 hrs by SRB assay relative to control; format: functional; conditions: A549, 48 h, read-out: Activity; summary of the method: as §1
HOP-62 = assay: Cytotoxicity against human HOP62 cells assessed as cell growth at 10 uM after 48 hrs by SRB assay relative to control; format: functional; conditions: HOP-62, 48 h, read-out: Activity; summary of the method: as §1
NCI-H226 = assay: Cytotoxicity against human NCI-H226 cells assessed as cell growth at 10 uM after 48 hrs by SRB assay relative to control; format: functional; conditions: NCI-H226, 48 h, read-out: Activity; summary of the method: as §2
HCT-15 = assay: Cytotoxicity against human HCT15 cells assessed as cell growth at 10 uM after 48 hrs by SRB assay relative to control; format: functional; conditions: HCT-15, 48 h, read-out: Activity; summary of the method: as §1
HT-29 = assay: Cytotoxicity against human HT-29 cells assessed as cell growth at 10 uM after 48 hrs by SRB assay relative to control; format: functional; conditions: HT-29, 48 h, read-out: Activity; summary of the method: as §1
KM12 = assay: Cytotoxicity against human KM12 cells assessed as cell growth at 10 uM after 48 hrs by SRB assay relative to control; format: functional; conditions: KM12, 48 h, read-out: Activity; summary of the method: as §1
SF-268 = assay: Cytotoxicity against human SF268 cells assessed as cell growth at 10 uM after 48 hrs by SRB assay relative to control; format: functional; conditions: SF-268, 48 h, read-out: Activity; summary of the method: as §2
SF-295 = assay: Cytotoxicity against human SF295 cells assessed as cell growth at 10 uM after 48 hrs by SRB assay relative to control; format: functional; conditions: SF-295, 48 h, read-out: Activity; summary of the method: as §2
SNB-19 = assay: Cytotoxicity against human SNB19 cells assessed as cell growth at 10 uM after 48 hrs by SRB assay relative to control; format: functional; conditions: SNB-19, 48 h, read-out: Activity
Summary of the method: (§3)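 NCI-60 one-dose screen run by NCI DTP: each cell line exposed to a single 10 µM dose, and percentage growth recorded against untreated growth.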

U-251 = assay: Cytotoxicity against human U251 cells assessed as cell growth at 10 uM after 48 hrs by SRB assay relative to control; format: functional; conditions: U-251, 48 h, read-out: Activity; summary of the method: as §3
SK-OV-3 = assay: Cytotoxicity against human SKOV3 cells assessed as cell growth at 10 uM after 48 hrs by SRB assay relative to control; format: functional; conditions: SK-OV-3, 48 h, read-out: Activity; summary of the method: as §2
A498 = assay: Cytotoxicity against human A498 cells assessed as cell growth at 10 uM after 48 hrs by SRB assay relative to control; format: functional; conditions: A498, 48 h, read-out: Activity; summary of the method: as §1

Row | SMILES | growth at 10 µM (M14) [%] | growth at 10 µM (SK-MEL-2) [%] | growth at 10 µM (SK-MEL-28) [%] | growth at 10 µM (OVCAR-3) [%] | growth at 10 µM (OVCAR-8) [%] | growth at 10 µM (786-0) [%] | growth at 10 µM (RXF 393) [%] | growth at 10 µM (SN12C) [%] | growth at 10 µM (PC-3) [%] | growth at 10 µM (MDA-MB-231) [%] | pIC50 (DU-145) | growth at 10 µM (HL-60(TB)) [%] | growth at 10 µM (K562) [%] | growth at 10 µM (RPMI-8226) [%] | growth at 10 µM (A549) [%] | growth at 10 µM (HOP-62) [%] | growth at 10 µM (NCI-H226) [%] | growth at 10 µM (HCT-15) [%] | growth at 10 µM (KM12) [%] | growth at 10 µM (SF-268) [%] | further results
1 | Cc1cccc(C)c1Sc1cc2c(c3nsnc13)C(=O)c1ccccc1C2=O | 122 | 67.5 | 89.3 | 1 | 59 | 115 | 76.2 | 67.7 | 59.9 | 30.6 | 5.10 | 47.8 | 43.1 | 55.6 | 90.2 | 90 | 78.3 | 47.5 | 96 | 79.5 | growth at 10 µM (MDA-MB-435): 96.8%; growth at 10 µM (OVCAR-5): 114%; growth at 10 µM (NCI/ADR-RES): 59.7%; growth at 10 µM (ACHN): 83.2%; growth at 10 µM (HT-29): 97.7%; growth at 10 µM (SF-295): 91.1%; growth at 10 µM (SNB-19): 94.8%; growth at 10 µM (U-251): 53.9%
2 | CC(C)Sc1cc2c(c3nsnc13)C(=O)c1ccccc1C2=O | -31.5 | -55.6 | -8.32 | -60.3 | -22.6 | 12.4 | 13.6 | -28.6 | -13.4 | -35.9 | 5.34 | -41.2 | -26.2 | -38 | -8.14 | 13.2 | 10.2 | 15.3 | 19.3 | 7.06 | growth at 10 µM (MDA-MB-435): -79.3%; growth at 10 µM (OVCAR-5): -27.9%; growth at 10 µM (NCI/ADR-RES): -24.9%; growth at 10 µM (ACHN): 0.8%; Activity (DU-145): Dose-dependent effect; growth at 10 µM (HT-29): 48.1%; growth at 10 µM (SF-295): -16.6%; growth at 10 µM (SNB-19): 21.9%; growth at 10 µM (U-251): -23.1%
3 | O=C1c2ccccc2C(=O)c2c1cc(Sc1ccccc1)c1nsnc21 | 106 | 112 | 127 | 96.7 | 82.3 | 110 | 114 | 96.6 | 87.3 | 66.7 | < 4.82 | 83.9 | 52 | 78.2 | 106 | 110 | 102 | 93.9 | 99.5 | 102 | growth at 10 µM (SK-OV-3): 106%; growth at 10 µM (A498): 95%; growth at 10 µM (SF-295): 106%; growth at 10 µM (SNB-19): 109%; growth at 10 µM (U-251): 88.8%
4 | COc1ccc(Sc2cc3c(c4nsnc24)C(=O)c2ccccc2C3=O)cc1 | 92.9 | 99.2 | 116 | 110 | 99.5 | 94.9 | 109 | 107 | 82.8 | 87.6 | 5.08 | 103 | 92 | 101 | 103 | 95.2 | 79.5 | 109 | 101 | 94.8 | growth at 10 µM (MDA-MB-435): 119%; growth at 10 µM (OVCAR-5): 103%; growth at 10 µM (NCI/ADR-RES): 97.6%; growth at 10 µM (SK-OV-3): 106%; growth at 10 µM (A498): 84.8%; growth at 10 µM (ACHN): 102%; growth at 10 µM (HT-29): 101%; growth at 10 µM (SNB-19): 114%; growth at 10 µM (U-251): 103%
5 | O=C1c2ccccc2C(=O)c2c1cc(Cl)c1nsnc21 | 103 | 0.21 | 132 | 49.9 | -4.57 | 102 | 71.9 | 71.9 | 23.5 | -23.4 | 5.18 | 1.87 | 2.44 | 27.8 | 103 | 75.8 | 100 | 96.8 | 95.9 | 37 | growth at 10 µM (SK-OV-3): 109%; growth at 10 µM (A498): 93.8%; growth at 10 µM (SF-295): 109%; growth at 10 µM (SNB-19): 106%; growth at 10 µM (U-251): 29.2%
